Bioassay records: PubChem, Broad Institute
This excerpt belongs to a sample that is enriched for hits.
XiGFP reactiv = reactivates the inactive X chromosome in mouse fibroblasts. AID 743238. activation, % at 7.58 µM. hit rate 0.055% among 360,000. XiGFP mouse fibroblasts, % GFP-positive cells imaging, 3 d; cells co-treated with 5-aza-dC sensitizer; scaled so ellipticine positive control = 100%;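 active means mean normalized replicate activation at least 10% and every replicate at or above 10%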;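 further: 0% = median of on-plate neutral control wells and 100% = ellipticine 6 µM median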
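Material: SV40-immortalized XiGFP fibroblast cells, line 68-5-11 | Buffer or medium: DMEM containing 5-aza-dC | Dosing: One concentration, pinned | Times: 3 d treatment, 15 min room-temperature fixation | Controls: Ellipticine 6 µM positive control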
E-sel inducer = E-selectin induction on HUVECs; activation, % at 7.58 µM; hit rate 0.37% among 260,000; HUVEC E-selectin immunofluorescence imaging; normalized: neutral wells 0, TNF-alpha wells 100; AID 686992; P16581;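 active means mean E-selectin-positive cell signal at least 10% of the positive control, reached in at least 60% of replicates, without over 20% cell loss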
Target sequence (P16581 whole entry, looked up): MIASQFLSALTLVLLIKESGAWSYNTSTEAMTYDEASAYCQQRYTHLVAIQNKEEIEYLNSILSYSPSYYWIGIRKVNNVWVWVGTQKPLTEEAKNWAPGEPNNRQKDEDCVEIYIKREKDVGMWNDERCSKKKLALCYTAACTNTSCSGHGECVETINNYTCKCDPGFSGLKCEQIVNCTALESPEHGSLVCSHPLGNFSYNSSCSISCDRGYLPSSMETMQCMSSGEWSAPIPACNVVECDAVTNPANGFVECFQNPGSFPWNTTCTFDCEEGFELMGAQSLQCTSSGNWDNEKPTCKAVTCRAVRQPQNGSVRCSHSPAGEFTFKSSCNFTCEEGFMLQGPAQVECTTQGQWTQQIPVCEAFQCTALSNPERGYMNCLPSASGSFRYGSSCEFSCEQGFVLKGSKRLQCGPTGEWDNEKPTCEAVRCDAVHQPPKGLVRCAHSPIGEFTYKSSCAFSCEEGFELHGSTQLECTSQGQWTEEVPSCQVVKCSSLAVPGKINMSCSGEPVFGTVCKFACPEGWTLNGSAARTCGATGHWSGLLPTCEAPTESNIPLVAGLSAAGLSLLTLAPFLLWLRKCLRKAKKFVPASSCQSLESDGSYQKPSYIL
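Test system: HUVEC | Signal: Immunofluorescence imaging | Read-out: Percent E-selectin-positive cells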
* hit, by the source's call; ? = inconclusive; · = not tested or not shown.

SMILES | XiGFP reactiv | E-sel inducer
CSc1ccc(/C=N/NC(=O)c2ccc3nc[nH]c3c2)cc1 | 0 | 40*
CS(=O)(=O)c1ccccc1C(=O)Nc1nc2ccccc2[nH]1 | 0 | 13
Cn1nc(C(=O)NNC(=O)c2ccccc2F)c2ccccc2c1=O | 0 | ·
O=C(/C=C/c1ccccn1)c1ccc(Br)cc1O | 0 | 105*
COc1cc(NC(=O)COC(=O)CO/N=C(\C)c2ccc3c(c2)OCO3)cc(OC)c1OC | 0 | 180*
C[C@@H]1CN([C@@H](C)CO)C(=O)c2cc(C3=CCCC3)cnc2O[C@H]1CN(C)C(=O)NC1CCCC1 | 0 | ·
O=C(NCc1ccc(F)cc1)C1CCCN(S(=O)(=O)c2ccc(-n3cnnn3)cc2)C1 (stereo not drawn) | 1 | ·
C[C@H]1CN([C@@H](C)CO)C(=O)c2cc(NC(=O)Nc3ccc4c(c3)OCO4)ccc2O[C@@H]1CN(C)S(=O)(=O)c1ccc(F)cc1 | 0 | 50*
COc1cc(NC(=O)COC(=O)CO/N=C(\C)c2ccc3c(c2)OCO3)cc(OC)c1 | 0 | -3
COc1ccc(CNC(=O)C2CCN(S(=O)(=O)c3cccnc3)CC2)cc1 | 0 | ·
COc1ccccc1OCC(=O)Nc1ccc(S(=O)(=O)N2CCCC2)cc1 | 0 | 0
N#Cc1ccc(NCC(=O)N2CCN(S(=O)(=O)c3ccccc3)CC2)cc1 | 0 | 0
C[C@H]1CN([C@@H](C)CO)C(=O)Cc2cc(NC(=O)Cc3cn(C)c4ccccc34)ccc2O[C@H]1CN(C)Cc1ccc(C(F)(F)F)cc1 | 3 | 258*
COc1ccc(CN(C)C[C@@H]2Oc3ccc(NS(=O)(=O)c4ccc(OC)cc4)cc3C(=O)N([C@@H](C)CO)C[C@@H]2C)cc1 | 0 | 0
O=[N+]([O-])c1ccccc1N=Nc1ccc(O)cc1O | 0 | 1
CCOc1ccc(S(=O)(=O)Nc2cc(SCC(=O)O)c(O)c3ccccc23)cc1 | 0 | ·
Cn1c(=O)c(NC2CCCCC2)c2c3c(cccc31)C(=O)c1ccccc1-2 | 116* | 22
C[C@H](CO)N1C[C@H](C)[C@@H](CN(C)S(=O)(=O)c2ccc(Cl)cc2)Oc2ccc(NC(=O)NC3CCCCC3)cc2C1=O | 0 | 13
CC(C)NC(=O)N(C)C[C@H]1Oc2c(NC(=O)CCCCCC(=O)Nc3ccccc3N)cccc2C(=O)N([C@@H](C)CO)C[C@H]1C | 0 | 40*
C[C@H](CO)N1C[C@H](C)[C@H](CN(C)S(C)(=O)=O)Oc2ccc(NC(=O)C3CCCCC3)cc2C1=O | 0 | 41*
C[C@@H]1CN([C@@H](C)CO)C(=O)c2cc(NS(=O)(=O)c3ccc(F)cc3)ccc2O[C@H]1CN(C)CC1CC1 | 0 | -2
CC(C)NC(=O)N(C)C[C@@H]1Oc2c(NC(=O)c3ccc(-c4nccs4)cc3)cccc2C(=O)N([C@@H](C)CO)C[C@H]1C | 0 | 52*
CNC[C@@H]1Oc2ccc(NS(=O)(=O)c3cn(C)cn3)cc2CC(=O)N([C@@H](C)CO)C[C@H]1C | 0 | 0
C[C@@H]1CN([C@H](C)CO)C(=O)c2cc(NC(=O)NC3CCCCC3)ccc2O[C@@H](C)CCCCO[C@@H]1CN(C)S(=O)(=O)c1ccc(Cl)cc1 | 0 | 0
CC(C)CC#Cc1ccc([C@@H]2[C@H]3CN(C(=O)Cc4ccccc4)CC(=O)N3[C@H]2CO)cc1 | 0 | 0
SMILES | XiGFP reactiv | E-sel inducer
CN(C)N=Nc1ccc(S(=O)(=O)NC(Cc2ccccc2)C(=O)O)cc1 (stereo not drawn) | 0 | 0
COc1ccc(S(=O)(=O)Nc2ccc3c(c2)C(=O)N([C@@H](C)CO)C[C@@H](C)[C@@H](CN(C)Cc2ccccc2)OCCCC[C@H](C)O3)cc1 | 0 | 0
C[C@H]1CN([C@@H](C)CO)C(=O)c2cc(C#Cc3cccc(F)c3)cnc2O[C@H]1CN(C)C(=O)C1CCC1 | 0 | 0
CN(C)C1(CNC(=O)C2CCN(S(=O)(=O)c3cc(Cl)ccc3Cl)CC2)CCCCC1 | 0 | 70*
C[C@H](CO)N1C[C@H](C)[C@H](CN(C)C(=O)c2cnccn2)Oc2ncc(/C=C/c3ccccc3)cc2C1=O | 0 | 0
C[C@@H]1CN([C@H](C)CO)C(=O)c2cc(C3=CCCCC3)cnc2O[C@@H]1CN(C)Cc1ccccn1 | 0 | 2
Cc1noc(C)c1S(=O)(=O)Nc1ccc2c(c1)C(=O)N([C@H](C)CO)C[C@@H](C)[C@@H](CN(C)Cc1ccc(Cl)c(Cl)c1)O2 | 0 | ·
Cc1cc(C(=O)Nc2cccc3c2O[C@@H](CN(C)S(=O)(=O)c2cccs2)[C@H](C)CN([C@@H](C)CO)C3=O)n(C)n1 | 0 | 0
CCC(=O)N1CC[C@@H]2[C@H]1c1cc(C#Cc3ccc(F)cc3)ccc1N[C@@H]2CO | 0 | 1
O=C(Nc1ccc2c(c1)OCO2)N[C@@H]1CC[C@H](CC(=O)N2CCN(c3ccccc3)CC2)O[C@H]1CO | 0 | 0
CO[C@@H]1CN(C)C(=O)c2ccc(NC(C)=O)cc2OC[C@H](C)N(C(=O)CN2CCOCC2)C[C@H]1C | 0 | 0
COC(=O)C[C@H]1CC[C@H]2[C@@H](COC[C@H](O)CN2S(=O)(=O)c2ccccc2C)O1 | 0 | 0
Cc1cccc(-c2cccc3[nH]c4c(c23)CCN2C(=O)[C@H]3[C@H](C)ON(C)[C@H]3C[C@@H]42)c1 | 48* | 0
COC(=O)c1ccc(N2C(=O)CC(SCC(=O)Nc3ccc(OC)cc3)C2=O)cc1 (stereo not drawn) | · | 58*
Cc1cc(C(=O)Nc2ccc(Cl)cc2)n(-c2ccccc2)n1 | 0 | 41*
Cc1ccc(S(=O)(=O)N(C)C[C@@H]2OCCCC[C@@H](C)Oc3ccc(NC(=O)c4ccncc4)cc3C(=O)N([C@@H](C)CO)C[C@H]2C)cc1 | 0 | 0
CN1[C@@H]2CN(S(C)(=O)=O)C[C@H]1C2c1ccc(-c2ccc(F)cc2)cc1 (stereo partly drawn) | 0 | ·
CC(C)(C)c1ccc(C(=O)Nc2ccc3c(c2)C(=O)NC3=O)cc1 | 0 | 137*
CNC[C@H]1Oc2c(NS(=O)(=O)c3c(C)noc3C)cccc2C(=O)N([C@@H](C)CO)C[C@H]1C | 0 | 0
O=C(O)c1ccccc1-c1ccc(/C=C/c2cc(C(F)(F)F)[nH]c(=O)n2)o1 | 0 | 28*
CCCN1C[C@H](C)[C@@H](OC)CN(C)C(=O)c2ccc(NC(=O)c3cccc(OC)c3)cc2OC[C@@H]1C | 0 | ·
CN1CCN(NC(=S)Nc2ccc(Oc3ccccc3)cc2)CC1 | 0 | 223*
C[C@@H]1CN([C@H](C)CO)C(=O)c2cc(NC(=O)CCCCCC(=O)Nc3ccccc3N)ccc2O[C@H]1CN(C)C(=O)Nc1ccc2c(c1)OCO2 | 0 | 28*
COC(=O)[C@@]1(Cc2ccc(F)cc2)[C@H]2c3cc(C(=O)N(C)C)n(Cc4ccccc4)c3C[C@H]2CN1C(=O)c1ccccc1 | 0 | 0
C[C@H]1CN([C@@H](C)CO)C(=O)c2cccc(NC(=O)C3CCOCC3)c2O[C@H]1CN(C)Cc1ccc(Oc2ccccc2)cc1 | 0 | ?
C[C@H](NC(=O)C[C@H]1C=C[C@H](NC(=O)CN2CCOCC2)[C@@H](CO)O1)c1ccccc1 | 0 | 0
Cc1cc(NCc2ccccn2)n2nc(C)c(-c3ccc(Cl)cc3)c2n1 | 0 | 47*
